Test results as given in ChEMBL document CHEMBL3232838, “Synthesis, crystal structure and biological evaluation of some novel 1,2,4-triazolo[3,4-b]-1,3,4-thiadiazoles and 1,2,4-triazolo[3,4-b]-1,3,4-thiadiazines” (Eur J Med Chem, 2014).

What was measured:
Leishmania major [1] = assay: Antileishmanial activity against promastigote form of Leishmania major at 0.1 uM after 72 hrs by MTT assay; assay type: functional
Outline: (§1)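 Log-phase promastigotes grown at 25 °C in phenol-red-free D-MEM/F-12 with 10% heat-inactivated FBS, washed in PBS, seeded at 2.5×10⁶/mL (100 µL/well). Compounds in triplicate wells, 72 h at 25 °C; amphotericin B standard. MTT (5 mg/mL stock) 3 h, stopped with 50% isopropanol/10% SDS, OD570 minus 690. Percent inhibition vs control; mean ± SEM of three independent experiments.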

[2] = Anticancer activity against Syrian golden hamster BHK21 cells at 100 uM after 48 hrs by SRB assay; assay type: functional; conditions: Mesocricetus auratus, BHK-21, 48 h; read-out: GI
Outline: (§2)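 RPMI-1640 culture with 10% heat-inactivated FBS, 2 mM glutamine, 1 mM pyruvate and penicillin/streptomycin at 37 °C, 5% CO2. Cells per 96-well well: H157 10⁴, BHK-21 5×10⁴. After 24 h, monolayers were exposed to 100, 10, 1 or 0.1 µM compound for 48 h, with vincristine as standard. Cells were fixed in cold 50% TCA (4 °C, 1 h) and stained with 0.4% SRB in 1% acetic acid (30 min). Dye was dissolved in 10 mM Tris and read at A490 minus A630. Read-out was percent inhibition.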

[3] = Anticancer activity against Syrian golden hamster BHK21 cells at 0.1 uM after 48 hrs by SRB assay; assay type: functional; conditions: Mesocricetus auratus, BHK-21, 48 h; read-out: GI; outline: as §2
Leishmania major [4] = assay: Antileishmanial activity against promastigote form of Leishmania major at 10 uM after 72 hrs by MTT assay; assay type: functional; outline: as §1
NCI-H157 [5] = assay: Anticancer activity against human NCI-H157 cells at 100 uM after 48 hrs by SRB assay; assay type: functional; conditions: NCI-H157, 48 h, read-out: GI; outline: as §2
NCI-H157 [6] = assay: Anticancer activity against human NCI-H157 cells at 0.1 uM after 48 hrs by SRB assay; assay type: functional; conditions: NCI-H157, 48 h, read-out: GI; outline: as §2
[7] = Anticancer activity against Syrian golden hamster BHK21 cells at 1 uM after 48 hrs by SRB assay; assay type: functional; conditions: Mesocricetus auratus, BHK-21, 48 h; read-out: GI; outline: as §2
[8] = molecular target: Acetylcholinesterase (Electrophorus electricus) (UniProt O42275); assay: (§3) Inhibition of electric eel acetylcholinesterase using acetylthiocholine iodide as substrate preincubated for 10 mins before substrate addition after 15 mins by Ellman's method
Leishmania major [9] = assay: Antileishmanial activity against promastigote form of Leishmania major at 1 uM after 72 hrs by MTT assay; assay type: functional; outline: as §1
NCI-H157 [10] = assay: Anticancer activity against human NCI-H157 cells at 10 uM after 48 hrs by SRB assay; assay type: functional; conditions: NCI-H157, 48 h, read-out: GI; outline: as §2
[11] = Anticancer activity against Syrian golden hamster BHK21 cells at 10 uM after 48 hrs by SRB assay; assay type: functional; conditions: Mesocricetus auratus, BHK-21, 48 h; read-out: GI; outline: as §2
Leishmania major [12] = assay: Antileishmanial activity against promastigote form of Leishmania major at 100 uM after 72 hrs by MTT assay; assay type: functional; outline: as §1
Cholinesterase = Cholinesterase (Homo sapiens, UniProt P06276); assay: Inhibition of human BChE using butyrylthiocholine iodide as substrate preincubated for 10 mins before substrate addition after 15 mins by Ellman's method
Outline: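 Ellman assay in 50 mM Tris-HCl, 0.1 M NaCl, 0.02 M MgCl2, pH 8.0, with DMSO at 1% final. hBChE (3.4 U/mg) is preincubated with compound for 10 min at 25 °C. Blanks lack enzyme or substrate. IC50 from linear regression.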

NCI-H157 [13] = assay: Anticancer activity against human NCI-H157 cells at 1 uM after 48 hrs by SRB assay; assay type: functional; conditions: NCI-H157, 48 h, read-out: GI; outline: as §2
[14] = molecular target: Intestinal-type alkaline phosphatase (Bos taurus, UniProt P19111); assay: (§4) Inhibition of calf intestinal alkaline phosphatase using p-nitrophenyl phosphate as substrate preincubated for 10 mins before substrate addition after 30 mins
[15] = molecular target: Intestinal-type alkaline phosphatase (Bos taurus) (UniProt P19111); assay: as §4; parameters: concentration or dose not given beside the values
Acetylcholinesterase = Acetylcholinesterase (Electrophorus electricus, UniProt O42275); assay: as §3
Sequence of Acetylcholinesterase (O42275 whole entry): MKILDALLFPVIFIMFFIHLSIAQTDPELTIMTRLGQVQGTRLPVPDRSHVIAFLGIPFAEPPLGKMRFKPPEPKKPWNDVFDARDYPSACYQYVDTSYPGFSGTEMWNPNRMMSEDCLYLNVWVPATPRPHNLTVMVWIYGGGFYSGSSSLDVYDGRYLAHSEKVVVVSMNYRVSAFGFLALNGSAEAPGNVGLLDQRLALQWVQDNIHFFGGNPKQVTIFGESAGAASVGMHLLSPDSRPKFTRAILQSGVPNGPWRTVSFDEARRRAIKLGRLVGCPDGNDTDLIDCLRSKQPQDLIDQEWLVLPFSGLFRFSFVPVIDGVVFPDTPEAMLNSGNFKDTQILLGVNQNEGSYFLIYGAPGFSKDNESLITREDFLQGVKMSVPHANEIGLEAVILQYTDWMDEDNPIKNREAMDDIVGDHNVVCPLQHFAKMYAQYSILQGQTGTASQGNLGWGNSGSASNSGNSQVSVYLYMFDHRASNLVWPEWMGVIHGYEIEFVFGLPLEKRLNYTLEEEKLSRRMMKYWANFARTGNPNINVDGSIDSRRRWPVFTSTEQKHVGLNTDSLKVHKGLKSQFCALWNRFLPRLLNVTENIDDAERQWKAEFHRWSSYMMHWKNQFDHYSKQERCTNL

Sequence of Cholinesterase (P06276 whole entry): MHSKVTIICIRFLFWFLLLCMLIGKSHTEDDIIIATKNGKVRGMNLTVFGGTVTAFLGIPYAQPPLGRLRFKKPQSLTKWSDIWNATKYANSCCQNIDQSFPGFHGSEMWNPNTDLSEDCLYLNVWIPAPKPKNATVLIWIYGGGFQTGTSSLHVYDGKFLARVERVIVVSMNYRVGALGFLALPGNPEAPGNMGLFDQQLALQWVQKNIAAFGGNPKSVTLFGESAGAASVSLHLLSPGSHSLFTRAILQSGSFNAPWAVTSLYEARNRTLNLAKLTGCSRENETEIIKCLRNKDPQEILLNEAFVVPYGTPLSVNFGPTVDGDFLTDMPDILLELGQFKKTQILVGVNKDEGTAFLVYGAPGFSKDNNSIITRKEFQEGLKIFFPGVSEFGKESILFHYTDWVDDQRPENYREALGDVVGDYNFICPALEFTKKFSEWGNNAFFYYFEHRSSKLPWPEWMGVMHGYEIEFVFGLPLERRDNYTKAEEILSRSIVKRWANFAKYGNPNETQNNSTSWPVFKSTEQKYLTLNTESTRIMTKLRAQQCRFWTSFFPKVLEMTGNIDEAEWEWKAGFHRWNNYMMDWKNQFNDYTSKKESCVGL
Sequence of Intestinal-type alkaline phosphatase (Bos taurus) (P19111 20-506 limits assumed): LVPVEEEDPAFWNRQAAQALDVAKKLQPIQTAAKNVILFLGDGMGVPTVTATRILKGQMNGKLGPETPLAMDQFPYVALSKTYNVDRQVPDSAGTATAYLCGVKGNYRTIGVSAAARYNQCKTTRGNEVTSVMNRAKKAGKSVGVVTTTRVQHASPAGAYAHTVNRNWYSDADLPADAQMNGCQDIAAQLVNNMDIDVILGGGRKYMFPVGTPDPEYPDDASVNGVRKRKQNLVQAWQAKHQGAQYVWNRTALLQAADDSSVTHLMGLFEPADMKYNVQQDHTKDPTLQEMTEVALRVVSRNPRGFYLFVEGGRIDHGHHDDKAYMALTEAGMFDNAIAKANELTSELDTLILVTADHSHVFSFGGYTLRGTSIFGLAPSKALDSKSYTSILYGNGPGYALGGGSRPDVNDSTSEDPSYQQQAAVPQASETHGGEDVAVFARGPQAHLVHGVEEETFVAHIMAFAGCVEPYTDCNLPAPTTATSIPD
Sequence of Acetylcholinesterase (Electrophorus electricus) (O42275 24-633 limits assumed): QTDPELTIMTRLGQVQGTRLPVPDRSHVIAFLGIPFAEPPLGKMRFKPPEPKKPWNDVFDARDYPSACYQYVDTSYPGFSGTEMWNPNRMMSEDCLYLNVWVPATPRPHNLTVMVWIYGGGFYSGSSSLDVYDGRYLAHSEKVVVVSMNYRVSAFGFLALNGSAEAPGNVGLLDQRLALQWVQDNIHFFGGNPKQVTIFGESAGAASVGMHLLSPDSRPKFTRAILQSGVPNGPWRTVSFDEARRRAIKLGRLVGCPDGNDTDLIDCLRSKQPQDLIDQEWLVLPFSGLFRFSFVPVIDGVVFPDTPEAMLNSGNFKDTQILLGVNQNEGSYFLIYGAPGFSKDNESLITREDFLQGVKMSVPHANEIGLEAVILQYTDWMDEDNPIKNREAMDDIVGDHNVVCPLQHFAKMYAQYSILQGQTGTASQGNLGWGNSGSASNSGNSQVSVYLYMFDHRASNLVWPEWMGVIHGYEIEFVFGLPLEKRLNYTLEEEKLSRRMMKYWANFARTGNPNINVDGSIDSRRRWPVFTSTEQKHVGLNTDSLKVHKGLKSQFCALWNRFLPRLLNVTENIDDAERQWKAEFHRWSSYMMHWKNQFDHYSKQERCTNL
Sequence of Intestinal-type alkaline phosphatase (P19111 whole entry): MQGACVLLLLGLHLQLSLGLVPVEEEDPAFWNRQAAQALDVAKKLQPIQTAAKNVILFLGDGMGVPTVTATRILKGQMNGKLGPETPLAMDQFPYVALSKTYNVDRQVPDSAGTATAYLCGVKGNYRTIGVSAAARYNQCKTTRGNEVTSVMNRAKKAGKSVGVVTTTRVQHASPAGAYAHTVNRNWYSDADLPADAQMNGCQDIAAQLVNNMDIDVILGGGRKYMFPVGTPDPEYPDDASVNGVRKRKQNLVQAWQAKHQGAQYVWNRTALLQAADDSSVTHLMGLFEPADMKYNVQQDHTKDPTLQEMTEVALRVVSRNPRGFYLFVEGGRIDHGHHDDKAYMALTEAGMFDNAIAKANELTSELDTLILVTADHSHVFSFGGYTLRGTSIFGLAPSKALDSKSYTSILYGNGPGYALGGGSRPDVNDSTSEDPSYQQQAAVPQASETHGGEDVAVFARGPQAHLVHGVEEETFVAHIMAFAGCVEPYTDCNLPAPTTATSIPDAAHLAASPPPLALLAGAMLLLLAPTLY

c1cc(-c2nnc3sc(-c4ccoc4)nn23)ccn1
inhibition at 0.1 µM (Leishmania major [1]): 45.2% | inhibition of growth at 100 µM [2]: 31.2% | inhibition of growth at 0.1 µM [3]: 20.3% | inhibition at 10 µM (Leishmania major [4]): 51.5% | inhibition of growth at 100 µM (NCI-H157 [5]): 64.3% | inhibition of growth at 0.1 µM (NCI-H157 [6]): 54.8% | inhibition of growth at 1 µM [7]: 23.3% | inhibition [8]: 34.6% | inhibition at 1 µM (Leishmania major [9]): 48.5% | inhibition of growth at 10 µM (NCI-H157 [10]): 61.6% | inhibition of growth at 10 µM [11]: 28.7% | inhibition at 100 µM (Leishmania major [12]): 54.6% | IC50 (Cholinesterase): 36.2 µM | inhibition of growth at 1 µM (NCI-H157 [13]): 57.7% | IC50 [14]: 7.71 µM

Cc1ccc(C2=Nn3c(nnc3-c3ccncc3)SC2)cc1
inhibition at 0.1 µM (Leishmania major [1]): 34.5% | inhibition of growth at 100 µM [2]: 72.6% | inhibition of growth at 0.1 µM [3]: 53.1% | inhibition at 10 µM (Leishmania major [4]): 39.8% | inhibition of growth at 100 µM (NCI-H157 [5]): 63.8% | inhibition of growth at 0.1 µM (NCI-H157 [6]): 50.3% | inhibition of growth at 1 µM [7]: 62% | inhibition [8]: 46.1% | inhibition at 1 µM (Leishmania major [9]): 37.7% | inhibition of growth at 10 µM (NCI-H157 [10]): 57.3% | inhibition of growth at 10 µM [11]: 68.7% | inhibition at 100 µM (Leishmania major [12]): 43.9% | IC50 (Cholinesterase): 26.1 µM | inhibition of growth at 1 µM (NCI-H157 [13]): 53.2% | inhibition [15]: 35.7%

Oc1ccccc1OCc1nn2c(-c3ccncc3)nnc2s1
inhibition at 0.1 µM (Leishmania major [1]): 27.8% | inhibition of growth at 100 µM [2]: 53.8% | inhibition of growth at 0.1 µM [3]: 43.8% | inhibition at 10 µM (Leishmania major [4]): 34.6% | inhibition of growth at 100 µM (NCI-H157 [5]): 41.8% | inhibition of growth at 0.1 µM (NCI-H157 [6]): 31.8% | inhibition of growth at 1 µM [7]: 46.3% | IC50 (Acetylcholinesterase): 54 µM | inhibition at 1 µM (Leishmania major [9]): 31.2% | inhibition of growth at 10 µM (NCI-H157 [10]): 37.3% | inhibition of growth at 10 µM [11]: 49.9% | inhibition at 100 µM (Leishmania major [12]): 37.2% | IC50 (Cholinesterase): 18 µM | inhibition of growth at 1 µM (NCI-H157 [13]): 35.9% | inhibition [15]: 46%

COc1cccc(C2=Nn3c(nnc3-c3ccncc3)SC2)c1
inhibition at 0.1 µM (Leishmania major [1]): 29.3% | inhibition of growth at 100 µM [2]: 73.3% | inhibition of growth at 0.1 µM [3]: 52.4% | inhibition at 10 µM (Leishmania major [4]): 35.2% | inhibition of growth at 100 µM (NCI-H157 [5]): 54.4% | inhibition of growth at 0.1 µM (NCI-H157 [6]): 43.1% | inhibition of growth at 1 µM [7]: 66.7% | IC50 (Acetylcholinesterase): 23.8 µM | inhibition at 1 µM (Leishmania major [9]): 32.3% | inhibition of growth at 10 µM (NCI-H157 [10]): 51.1% | inhibition of growth at 10 µM [11]: 69.9% | inhibition at 100 µM (Leishmania major [12]): 38.6% | inhibition (Cholinesterase): 28.9% | inhibition of growth at 1 µM (NCI-H157 [13]): 47.5% | inhibition [15]: 38.5%

Clc1ccc(C2=Nn3c(nnc3-c3ccncc3)SC2)cc1Cl
inhibition at 0.1 µM (Leishmania major [1]): 49.3% | inhibition of growth at 100 µM [2]: 63.5% | inhibition of growth at 0.1 µM [3]: 52.8% | inhibition at 10 µM (Leishmania major [4]): 56.4% | inhibition of growth at 100 µM (NCI-H157 [5]): 72.1% | inhibition of growth at 0.1 µM (NCI-H157 [6]): 59.4% | inhibition of growth at 1 µM [7]: 56.5% | inhibition [8]: 46% | inhibition at 1 µM (Leishmania major [9]): 52.3% | inhibition of growth at 10 µM (NCI-H157 [10]): 67.4% | inhibition of growth at 10 µM [11]: 59.4% | inhibition at 100 µM (Leishmania major [12]): 59.8% | IC50 (Cholinesterase): 12.2 µM | inhibition of growth at 1 µM (NCI-H157 [13]): 63.5% | IC50 [14]: 1.32 µM

Fc1cc(Cl)c(-c2nn3c(-c4ccncc4)nnc3s2)cc1F
inhibition at 0.1 µM (Leishmania major [1]): 31.3% | inhibition of growth at 100 µM [2]: 58.9% | inhibition of growth at 0.1 µM [3]: 46.7% | inhibition at 10 µM (Leishmania major [4]): 37.9% | inhibition of growth at 100 µM (NCI-H157 [5]): 49.2% | inhibition of growth at 0.1 µM (NCI-H157 [6]): 36.4% | inhibition of growth at 1 µM [7]: 49.7% | inhibition [8]: 47.2% | inhibition at 1 µM (Leishmania major [9]): 35.4% | inhibition of growth at 10 µM (NCI-H157 [10]): 45.2% | inhibition of growth at 10 µM [11]: 53.9% | inhibition at 100 µM (Leishmania major [12]): 40.3% | inhibition (Cholinesterase): 18.2% | inhibition of growth at 1 µM (NCI-H157 [13]): 41.4% | inhibition [15]: 31.6%

Cc1occc1-c1nn2c(-c3ccncc3)nnc2s1
inhibition at 0.1 µM (Leishmania major [1]): 25.1% | inhibition of growth at 100 µM [2]: 64.7% | inhibition of growth at 0.1 µM [3]: 54.6% | inhibition at 10 µM (Leishmania major [4]): 30.8% | inhibition of growth at 100 µM (NCI-H157 [5]): 58.4% | inhibition of growth at 0.1 µM (NCI-H157 [6]): 47.1% | inhibition of growth at 1 µM [7]: 57% | IC50 (Acetylcholinesterase): 51.2 µM | inhibition at 1 µM (Leishmania major [9]): 27.3% | inhibition of growth at 10 µM (NCI-H157 [10]): 55.1% | inhibition of growth at 10 µM [11]: 61.6% | inhibition at 100 µM (Leishmania major [12]): 34.9% | inhibition (Cholinesterase): 41.2% | inhibition of growth at 1 µM (NCI-H157 [13]): 51.9% | inhibition [15]: 29.9%

Clc1cccc(C2=Nn3c(nnc3-c3ccncc3)SC2)c1
inhibition at 0.1 µM (Leishmania major [1]): 31.7% | inhibition of growth at 100 µM [2]: 56.4% | inhibition of growth at 0.1 µM [3]: 46.2% | inhibition at 10 µM (Leishmania major [4]): 38.3% | inhibition of growth at 100 µM (NCI-H157 [5]): 67.4% | inhibition of growth at 0.1 µM (NCI-H157 [6]): 57.4% | inhibition of growth at 1 µM [7]: 50.3% | IC50 (Acetylcholinesterase): 22.7 µM | inhibition at 1 µM (Leishmania major [9]): 34.6% | inhibition of growth at 10 µM (NCI-H157 [10]): 63.8% | inhibition of growth at 10 µM [11]: 53.3% | inhibition at 100 µM (Leishmania major [12]): 41.8% | IC50 (Cholinesterase): 39.4 µM | inhibition of growth at 1 µM (NCI-H157 [13]): 60.8% | inhibition [15]: 48%
